Assay results: ChEMBL document CHEMBL1275345, “Pyrazolo[1',5':1,6]pyrimido[4,5-d]pyridazin-4(3H)-ones as selective human A(1) adenosine receptor ligands” (Bioorg Med Chem, 2010)
The source made the active and inactive calls. No cut-off for these calls is given here.

Tests used:
[1] = biological target: T1, Adenosine receptor A2b (Homo sapiens) (UniProt P29275); assay: Displacement of [3H]DPCPX from human adenosine A2b receptor expressed in HEK293 cells at 10 uM after 30 mins; format: cell-based
T1 sequence (whole entry): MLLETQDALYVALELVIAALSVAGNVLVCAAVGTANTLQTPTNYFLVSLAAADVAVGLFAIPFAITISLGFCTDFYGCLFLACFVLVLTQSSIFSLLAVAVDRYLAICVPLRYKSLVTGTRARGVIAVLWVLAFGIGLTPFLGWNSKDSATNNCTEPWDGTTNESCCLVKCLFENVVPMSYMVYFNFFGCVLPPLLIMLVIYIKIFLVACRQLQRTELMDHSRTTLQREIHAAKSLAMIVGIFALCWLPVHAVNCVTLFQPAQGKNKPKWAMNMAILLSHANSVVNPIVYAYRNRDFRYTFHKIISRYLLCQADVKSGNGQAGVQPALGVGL
Summary of the method: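 Human A2B receptor expressed in HEK-293 cells, with displacement of [3H]DPCPX. Incubated at 25 °C for 30 min, then filtered and counted by beta scintillation. Reported as Ki (nM) or percentage inhibition at the single test concentration. Means of four independent assays, each run in triplicate.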

Adenosine receptor A2a [2] = biological target: T2, Adenosine receptor A2a (Homo sapiens, UniProt P29274); assay: Displacement of [3H]ZM241385 from human adenosine A2a receptor expressed in HeLa cells at 10 uM after 30 mins; format: cell-based
Summary of the method: (§1)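 [3H]ZM241385 specific binding in HeLa cells expressing human A2A receptor. Incubation at 25 °C for 30 min, followed by filtration and beta scintillation counting. Output is Ki (nM) or % inhibition at the single test concentration. Values are means of four separate assays, each performed in triplicate.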

[3] = biological target: T3, Adenosine receptor A3 (Homo sapiens) (UniProt P0DMS8); assay: Displacement of [3H]NECA from human adenosine A3 receptor expressed in HeLa cells at 10 uM after 180 mins; format: cell-based
T3 sequence (whole entry): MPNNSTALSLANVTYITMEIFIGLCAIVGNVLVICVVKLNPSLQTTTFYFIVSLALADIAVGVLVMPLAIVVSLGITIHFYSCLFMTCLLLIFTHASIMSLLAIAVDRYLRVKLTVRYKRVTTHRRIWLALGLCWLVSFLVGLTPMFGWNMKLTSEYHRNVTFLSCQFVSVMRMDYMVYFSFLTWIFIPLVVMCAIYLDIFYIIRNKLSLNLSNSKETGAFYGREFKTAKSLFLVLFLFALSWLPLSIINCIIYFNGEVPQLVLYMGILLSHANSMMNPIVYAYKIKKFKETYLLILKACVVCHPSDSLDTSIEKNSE
Summary of the method: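 HeLa cells expressing human A3 receptor, with displacement of [3H]NECA. Incubated at 25 °C for 180 min, then filtered and counted by beta scintillation. Ki (nM) or percentage inhibition at the single test concentration. Means of four assays, each in triplicate.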

Adenosine receptor A1 = biological target: T4, Adenosine receptor A1 (Homo sapiens, UniProt P30542); assay: Displacement of [3H]DPCPX from human adenosine A1 receptor expressed in CHO-A1 cells after 60 mins; format: cell-based
T4 sequence (P30542 whole entry): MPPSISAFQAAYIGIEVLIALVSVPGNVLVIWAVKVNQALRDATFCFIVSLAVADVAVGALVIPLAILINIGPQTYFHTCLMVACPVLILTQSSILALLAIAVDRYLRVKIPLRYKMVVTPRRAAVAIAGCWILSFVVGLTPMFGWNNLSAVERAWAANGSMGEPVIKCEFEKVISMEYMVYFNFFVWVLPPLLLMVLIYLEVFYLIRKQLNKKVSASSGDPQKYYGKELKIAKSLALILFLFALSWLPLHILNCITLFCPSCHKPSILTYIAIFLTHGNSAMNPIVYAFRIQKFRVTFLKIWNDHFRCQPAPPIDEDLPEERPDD
Summary of the method: (§2)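 Competition binding on membranes from CHO cells expressing human A1 receptor, labelled with 2 nM [3H]DPCPX. Non-specific binding defined with (R)-PIA. Incubation at 25 °C for 60 min, then filtration and beta scintillation counting. Result given as Ki (nM) or % inhibition at the single test concentration. Means of four separate assays, each in triplicate.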

[4] = biological target: T5, Adenosine receptor A1 (Homo sapiens) (UniProt P30542); assay: Displacement of [3H]DPCPX from human adenosine A1 receptor expressed in CHO-A1 cells at 10 uM after 60 mins; format: cell-based; summary of the method: as §2
T5 sequence (whole entry): T4 sequence (P30542 whole entry)

Homo sapiens = species on record: Homo sapiens; assay: Selectivity ratio of Ki for human adenosine A2a receptor to Ki for human A1 receptor
Adenosine receptor A2a [5] = biological target: T2, Adenosine receptor A2a; assay: Displacement of [3H]ZM241385 from human adenosine A2a receptor expressed in HeLa cells after 30 mins; format: cell-based; summary of the method: as §1
[6] = biological target: cGMP-specific 3',5'-cyclic phosphodiesterase (Homo sapiens) (UniProt O76074); assay: Inhibition of human platelets PDE5 at 2 uM
Summary of the method: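 PDE5 came from human platelet lysate (10⁹ platelets): the supernatant was fractionated on a Mono-Q ion-exchange column. Activity was measured with a two-step cyclic nucleotide phosphodiesterase procedure. Compounds were tested at a single concentration and the result given as % inhibition.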

T2 sequence (P29274 whole entry): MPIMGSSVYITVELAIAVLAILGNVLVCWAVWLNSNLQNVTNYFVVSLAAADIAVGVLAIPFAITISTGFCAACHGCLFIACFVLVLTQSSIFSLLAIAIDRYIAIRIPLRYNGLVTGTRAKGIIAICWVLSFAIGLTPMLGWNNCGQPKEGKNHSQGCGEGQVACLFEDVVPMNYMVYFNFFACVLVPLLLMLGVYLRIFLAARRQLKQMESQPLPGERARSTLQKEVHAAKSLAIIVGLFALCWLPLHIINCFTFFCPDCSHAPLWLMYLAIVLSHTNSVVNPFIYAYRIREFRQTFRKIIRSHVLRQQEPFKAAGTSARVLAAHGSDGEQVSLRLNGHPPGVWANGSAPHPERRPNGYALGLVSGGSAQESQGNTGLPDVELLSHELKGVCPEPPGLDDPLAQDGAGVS

| inhibition [1] | inhibition (Adenosine receptor A2a [2]) | inhibition [3] | Ki (Adenosine receptor A1) | inhibition [4] | Ratio Ki (Homo sapiens) | Ki (Adenosine receptor A2a [5]) | inhibition [6] | SMILES |
| --- | --- | --- | --- | --- | --- | --- | --- | --- |
| inactive | inactive | inactive | – | < 50% | – | – | – | CC(C)c1nc2c(=O)n(Cc3ccccc3)nc(-c3ccccc3)c2c2cc(-c3ccccc3)nn12 |
| inactive | – | inactive | 11.4 nM | – | 71 | 805 nM | – | O=c1c2ncn3nc(-c4ccccc4)cc3c2c(-c2cccnc2)nn1Cc1ccccc1 |
| inactive | inactive | inactive | 123 nM | – | – | – | – | O=c1c2ncn3nc(-c4ccsc4)cc3c2c(-c2ccc(F)cc2)nn1Cc1ccccc1 |
| inactive | < 50% | inactive | – | < 50% | – | – | – | Cc1nc2c(SCc3ccccc3)nnc(-c3ccncc3)c2c2cc(-c3ccccc3)nn12 |
| inactive | < 50% | inactive | 180 nM | – | – | – | 32.8% | CCc1nc2c(=O)n(Cc3ccccc3)nc(-c3cccnc3)c2c2cc(-c3ccccc3)nn12 |
| inactive | – | inactive | 267 nM | – | – | 572 nM | – | Cc1nc2c(=S)n(Cc3ccccc3)nc(-c3ccncc3)c2c2cc(-c3ccccc3)nn12 |
| < 50% | < 50% | < 50% | 3250 nM | – | – | – | – | Cc1nn(Cc2ccccc2)c(=O)c2nc(C)n3nc(-c4ccccc4)cc3c12 |
| < 50% | < 50% | < 50% | – | < 50% | – | – | – | Cc1nn(Cc2ccccc2)c(=O)c2ncn3nccc3c12 |
| inactive | – | inactive | 71.8 nM | – | – | 2490 nM | – | CCc1nc2c(=O)n(Cc3ccccc3)nc(-c3ccncc3)c2c2cc(-c3ccccc3)nn12 |
| inactive | inactive | inactive | – | < 50% | – | – | – | CCc1nc2c(=O)n(Cc3ccccc3)nc(-c3cccc(F)c3)c2c2cc(-c3ccccc3)nn12 |
| inactive | inactive | inactive | – | < 50% | – | – | – | Cc1nc2c(=O)n(Cc3ccccc3)nc(-c3cccc(F)c3)c2c2cc(-c3ccsc3)nn12 |
| < 50% | < 50% | < 50% | – | < 50% | – | – | – | Cc1nn(Cc2ccccc2)c(=O)c2nc(C)n3nccc3c12 |
| inactive | inactive | inactive | 92.7 nM | – | – | – | – | O=c1c2ncn3nc(-c4ccccc4)cc3c2c(-c2cccc(F)c2)nn1Cc1ccccc1 |
| inactive | inactive | inactive | – | < 50% | – | – | – | Cc1nc2c(=O)n(Cc3ccccc3)nc(-c3ccc(F)cc3)c2c2cc(-c3ccccc3)nn12 |

The remaining lines, values behind:

| SMILES | inhibition [1] | inhibition (Adenosine receptor A2a [2]) | inhibition [3] | Ki (Adenosine receptor A1) | inhibition [4] | Ratio Ki (Homo sapiens) | Ki (Adenosine receptor A2a [5]) | inhibition [6] |
| --- | --- | --- | --- | --- | --- | --- | --- | --- |
| Cc1nc2c(=O)n(Cc3ccccc3)nc(-c3ccccc3)c2c2cc(-c3ccccc3)nn12 | inactive | inactive | inactive | 1590 nM | – | – | – | – |
| O=c1c2ncn3nc(-c4ccccc4)cc3c2c(-c2ccccc2)nn1Cc1ccccc1 | inactive | inactive | inactive | 1430 nM | – | – | – | – |
| CCc1nc2c(=O)n(Cc3ccccc3)nc(-c3cccc(F)c3)c2c2cc(-c3ccsc3)nn12 | inactive | inactive | inactive | – | < 50% | – | – | – |
| CCCc1nc2c(=O)n(Cc3ccccc3)nc(-c3ccncc3)c2c2cc(-c3ccccc3)nn12 | inactive | – | inactive | 28.3 nM | – | – | 772 nM | – |
| CCc1nc2c(=O)n(Cc3ccccc3)nc(-c3ccccc3)c2c2cc(-c3ccccc3)nn12 | inactive | inactive | inactive | 2440 nM | – | – | – | – |
| CCCc1nc2c(=O)n(Cc3ccccc3)nc(-c3ccccc3)c2c2cc(-c3ccccc3)nn12 | inactive | inactive | inactive | 563 nM | – | – | – | – |
| O=c1c2ncn3nc(-c4ccccc4)cc3c2c(-c2ccncc2)nn1Cc1ccccc1 | inactive | – | inactive | 10.2 nM | – | 7 | 67.9 nM | – |
| Fc1ccc(-c2nnc(Cl)c3ncn4nc(-c5ccccc5)cc4c23)cc1 | inactive | inactive | inactive | – | < 50% | – | – | – |
| Cc1nn(Cc2ccccc2)c(=O)c2nnn3nc(-c4ccccc4)cc3c12 | < 50% | < 50% | < 50% | – | < 50% | – | – | – |
| O=c1c2nc(C(F)(F)F)n3nc(-c4ccccc4)cc3c2c(-c2ccc(F)cc2)nn1Cc1ccccc1 | inactive | inactive | inactive | – | < 50% | – | – | – |
| CCc1nc2c(=O)n(C(C)c3ccccc3)nc(C)c2c2cc(-c3ccccc3)nn12 (stereo unspecified) | < 50% | < 50% | < 50% | 2380 nM | – | – | – | – |
| O=c1c2ncn3nc(-c4ccsc4)cc3c2c(-c2cccc(F)c2)nn1Cc1ccccc1 | inactive | inactive | inactive | 189 nM | – | – | – | – |
| CC(C)c1nc2c(=O)n(Cc3ccccc3)nc(-c3ccncc3)c2c2cc(-c3ccccc3)nn12 | inactive | – | inactive | 192 nM | – | – | 5190 nM | – |
| Cc1nc2c(=O)n(Cc3ccccc3)nc(-c3cccnc3)c2c2cc(-c3ccccc3)nn12 | inactive | – | inactive | 47.4 nM | – | – | 2110 nM | 29.7% |
| CCc1nc2c(=O)n(Cc3ccccc3)nc(-c3ccc(F)cc3)c2c2cc(-c3ccccc3)nn12 | inactive | inactive | inactive | – | < 50% | – | – | – |
| Cc1nc2c(=O)n(Cc3ccccc3)nc(-c3ccncc3)c2c2cc(-c3ccccc3)nn12 | inactive | – | inactive | 43.6 nM | – | – | 501 nM | 5.7% |
| Cc1nn(C(C)c2ccccc2)c(=O)c2ncn3nc(-c4ccccc4)cc3c12 (stereo unspecified) | < 50% | < 50% | < 50% | 475 nM | – | – | – | – |
| Cc1nc2c(=O)n(Cc3ccccc3)nc(-c3cccc(F)c3)c2c2cc(-c3ccccc3)nn12 | inactive | inactive | inactive | 3240 nM | – | – | – | – |
| O=c1c2ncn3nc(-c4ccccc4)cc3c2c(-c2ccc(F)cc2)nn1Cc1ccccc1 | inactive | inactive | inactive | 252 nM | – | – | – | – |
| Cc1nc2c(=O)n(Cc3ccccc3)nc(Cl)c2c2cc(-c3ccccc3)nn12 | < 50% | – | < 50% | 1620 nM | – | – | 3150 nM | – |
